Read-outs that look alike come from different tables or passages of the source.
Assays:
[1] = Prevalence of serum antidrug antibodies in FILLY, OAKS and DERBY; assay type: in vivo, human; settings: detectable at baseline or at any time during the study
[2] = tested on: patients with GA secondary to AMD (GA lesion area, study eye); test: Dose-response model of GA lesion area, pooled FILLY, OAKS and DERBY data; assay type: in vivo, human; settings: point estimate
Outline: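 Study eyes were randomized 2:2:1:1 to a 100 μL intravitreal injection of test compound 15 mg monthly or EOM, or sham monthly or EOM, for ≤24 months. GA lesion area was measured by fundus autofluorescence. A linear-with-time disease progression model with covariates was built from sham and untreated fellow eyes. Step-function drug effects per regimen were fitted in NONMEM.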

[3] = tested on: patients with GA secondary to AMD (GA lesion area); settings: phase II FILLY, cited from earlier work
[4] = cited from earlier work
[5] = tested on: patients with GA secondary to AMD (GA lesion area); settings: phase III OAKS and DERBY combined, cited from earlier work
[6] = cited from earlier work; remark: listed apart in the source

Substance: pegcetacoplan
- prevalence of serum antidrug antibodies against the PEG moiety [1]: 67%
- prevalence of serum antidrug antibodies against the peptide moiety [1]: 5%
- model-predicted rate of disease progression (GA lesion growth rate) relative to sham ([2]; pegcetacoplan 15 mg intravitreal EOM, 95% CI 0.78, 0.87): 0.83 fold
- model-predicted rate of disease progression (GA lesion growth rate) relative to sham ([2]; pegcetacoplan 15 mg intravitreal monthly, 95% CI 0.75, 0.84): 0.80 fold
- reduction in GA lesion area growth compared with sham treatment ([3]; EOM): 20%
- reduction in GA lesion area growth compared with sham treatment ([3]; monthly): 29%
- model-predicted steady-state serum maximal concentration, geometric mean ([4]; patients with GA, 15 mg intravitreal EOM, CV 58.1%): 1.5 µg/mL
- accumulation from first dose to steady-state, ratio of geometric mean exposure ([4]; serum or vitreous humor): 1.10–1.50
- reduction in GA lesion area growth compared with sham treatment ([5]; EOM): 24%
- reduction in GA lesion area growth compared with sham treatment ([5]; monthly): 30%
- average exposure relative to reference body weight 70 kg ([6]; 5th percentile of body weight (53 kg), higher, 90% CI 1.16-1.23): 1.20 fold
- average exposure relative to reference body weight 70 kg ([6]; 95th percentile of body weight (94 kg), lower, 90% CI 0.800-0.853): 0.827 fold
- effective elimination half-life, median (interquartile range) ([6]; patients with paroxysmal nocturnal hemoglobinuria): 8.6 (6.9–11.0) days
- clearance, predicted geometric mean ([6]; population PK model, 11 clinical studies, CV 30%): 0.36 L/day
